Common to all, as to format: functional
Experiment [1] relates to Escherichia coli. Kind of experiment: Antibacterial activity against Escherichia coli after 24 hrs. In outline: (§1)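 Broth microdilution MIC. Compound stock in DMSO, serially diluted 1000 to 0.97 μg/mL in sterile distilled water. Bacteria were freshly grown in double-strength Mueller-Hinton broth and adjusted to 108 CFU/mL. Equal volumes of dilution and suspension were mixed. Sterile water well served as growth control, and dilutions without organism as negative control. After 37 °C for 24 h, MIC was read as the first well without turbidity.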

In experiment [2] the test system is Ceratobasidium cereale. The experiment in a line: Antifungal activity against Rhizoctonia cerealis at 200 ug/mL after 7 to 10 days by agar tube dilution technique. An outline of the steps:
(§2)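 Agar tube dilution against plant pathogenic fungi. Compound in DMSO was mixed into molten SDA to a final 200 μg/mL and solidified as slants at room temperature. Slants were inoculated with 4×4 mm plugs cut from 1-week cultures and incubated 7–10 days at 29 °C. Linear growth (mm) was measured, and % inhibition was calculated against a DMSO-only medium control. Ketoconazole served as the reference drug.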

For experiment [3], the system named is Micrococcus luteus. The experiment in a line: Antibacterial activity against Micrococcus luteus after 24 hrs. An outline of the steps: as §1
For experiment [4], the system named is Staphylococcus aureus. Kind of experiment: Antibacterial activity against Staphylococcus aureus after 24 hrs. In outline:
as §1

For experiment [5], the system named is Pseudomonas aeruginosa. Kind of experiment: Antibacterial activity against Pseudomonas aeruginosa after 24 hrs. In outline: as §1
The subject of experiment [6] is Drechslera. The experiment in a line: Antifungal activity against Drechslera sorokinianse at 200 ug/mL after 7 to 10 days by agar tube dilution technique relative to ketoconazole. In outline: as §2
The subject of experiment [7] is Akanthomyces muscarius. Kind of experiment: Antifungal activity against Cephalosporium ophidicola at 200 ug/mL after 7 to 10 days by agar tube dilution technique. An outline of the steps: as §2
The test system of experiment [8] is Nakaseomyces glabratus. The experiment in a line: Antifungal activity against Candida glabrata after 24 hrs. An outline of the steps: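 Broth microdilution: pure compound stock in DMSO, serially diluted from 1000 to 0.97 μg/mL in sterile distilled water. Each dilution was mixed with an equal volume of standardized C. glabrata suspension in yeast medium. Sterile water served as growth control, and dilutions without organism as negative control. After 24 h at 37 °C, MIC was read as the first well without turbidity.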

The test system of experiment [9] is Fusarium solani. Kind of experiment: Antifungal activity against Fusarium solani at 200 ug/mL after 7 to 10 days by agar tube dilution technique relative to ketoconazole. In outline: as §2
For experiment [10], the system named is Bacillus cereus. Kind of experiment: Antibacterial activity against Bacillus cereus after 24 hrs. An outline of the steps: as §1

Converted amounts (≈) assume the structure as drawn.

Consider `C=C1CCC[C@H](CO)CC[C@@H]2[C@@H]1CC2(C)C`, for which the MIC (usually the lowest concentration that inhibits growth of the organism) in [1] stood at 250 µg/mL (≈ 1120 µM); in experiment [3], 250 µg/mL (≈ 1120 µM); in experiment [4], 250 µg/mL (≈ 1120 µM); in experiment [5] it was 250 µg/mL (≈ 1120 µM); in experiment [8], 125 µg/mL (≈ 562 µM); in experiment [10], 125 µg/mL (≈ 562 µM). Also, the inhibition (as a rule, the percentage by which the read-out fell short of the control) at 200 µg/mL in [2] turned out to be 100%; in experiment [6] it was 75%; in experiment [7] it was 100%; in experiment [9], 59%.
Consider `O=C(N[C@H](CO)[C@H](O)c1ccc([N+](=O)[O-])cc1)C(Cl)Cl` [CHLORAMPHENICOL], for which the MIC in experiment [1] was determined as 250 µg/mL (≈ 774 µM); in experiment [3], 125 µg/mL (≈ 387 µM); in experiment [4] it was 7.81 µg/mL (≈ 24.2 µM); in experiment [5], 62.5 µg/mL (≈ 193 µM); in [10], 125 µg/mL (≈ 387 µM).
The molecule `CC(=O)N1CCN(c2ccc(OCC3COC(Cn4ccnc4)(c4ccc(Cl)cc4Cl)O3)cc2)CC1` (stereo unspecified) [KETOCONAZOLE] had an MIC in experiment [8] of 62.5 µg/mL (≈ 118 µM).

The values are drawn from ChEMBL document CHEMBL1142637, “New caryophyllene derivatives from Betula litwinowii” (2000).
